# Results as given in ChEMBL document CHEMBL1145760, “Design, synthesis and biological evaluation of benzimidazole/benzothiazole and benzoxazole derivatives as cyclooxygenase inhibitors” (Bioorg Med Chem Lett, 2003).
# Biological target: T1, Prostaglandin G/H synthase 1 (Homo sapiens, UniProt P23219)
# Assay: Inhibitory activity against Prostaglandin G/H synthase 1 in human whole blood assay as TXB2 generation
# Format: tissue-based
# Procedure, shortened: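 COX-1 activity measured in human whole blood by TXB2 generation. IC50 values were estimated by nonlinear regression of dose–response curves and are the average of three determinations.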
# T1 sequence (P23219 whole entry): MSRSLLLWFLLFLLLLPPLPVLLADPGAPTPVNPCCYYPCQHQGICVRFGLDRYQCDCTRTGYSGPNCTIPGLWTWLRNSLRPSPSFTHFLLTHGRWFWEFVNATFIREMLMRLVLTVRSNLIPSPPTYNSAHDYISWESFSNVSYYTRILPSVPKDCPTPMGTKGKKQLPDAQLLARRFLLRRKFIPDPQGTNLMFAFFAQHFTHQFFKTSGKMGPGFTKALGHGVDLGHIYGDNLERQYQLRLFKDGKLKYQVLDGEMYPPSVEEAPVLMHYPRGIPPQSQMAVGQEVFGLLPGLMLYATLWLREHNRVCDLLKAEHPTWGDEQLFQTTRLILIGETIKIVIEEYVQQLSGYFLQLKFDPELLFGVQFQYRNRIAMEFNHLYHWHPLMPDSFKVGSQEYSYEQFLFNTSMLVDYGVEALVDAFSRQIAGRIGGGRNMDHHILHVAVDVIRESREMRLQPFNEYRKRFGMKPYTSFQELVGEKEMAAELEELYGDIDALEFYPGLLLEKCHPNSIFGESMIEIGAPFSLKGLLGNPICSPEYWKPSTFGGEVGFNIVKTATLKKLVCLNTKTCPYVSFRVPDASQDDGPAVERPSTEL
row,Compound,IC50 [µM]
1,CCCCCCCCCCCCCCCc1cccc(OC)c1CSc1nc2ccc([N+](=O)[O-])cc2[nH]1,> 500
2,CCCCCCCCCCCCCCCc1cccc(OC)c1CSc1nc2ccccc2o1,> 500
3,CCCCCCCCCCCCCCCc1cccc(OC)c1CSc1nc2ccccc2s1,> 500
4,CCCCCCCCCCCCCCCc1cccc(OC)c1CSc1nc2cc(C)ccc2[nH]1,> 500
5,CCCCCCCCCCCCCCCc1cccc(O)c1CSc1nc2cc(OC)ccc2[nH]1,384
6,CCCCCCCCCCCCCCCc1cccc(OCC)c1CSc1nc2ccc([N+](=O)[O-])cc2[nH]1,> 500
7,CCCCCCCCCCCCCCCc1cccc(OCC)c1CSc1nc2ccccc2[nH]1,> 500
8,CCCCCCCCCCCCCCCc1cccc(OCC)c1CSc1nc2ccc(OC)cc2[nH]1,> 500

# Biological target: T2, Prostaglandin G/H synthase 2 (Homo sapiens, UniProt P35354)
# T2 sequence (P35354 whole entry): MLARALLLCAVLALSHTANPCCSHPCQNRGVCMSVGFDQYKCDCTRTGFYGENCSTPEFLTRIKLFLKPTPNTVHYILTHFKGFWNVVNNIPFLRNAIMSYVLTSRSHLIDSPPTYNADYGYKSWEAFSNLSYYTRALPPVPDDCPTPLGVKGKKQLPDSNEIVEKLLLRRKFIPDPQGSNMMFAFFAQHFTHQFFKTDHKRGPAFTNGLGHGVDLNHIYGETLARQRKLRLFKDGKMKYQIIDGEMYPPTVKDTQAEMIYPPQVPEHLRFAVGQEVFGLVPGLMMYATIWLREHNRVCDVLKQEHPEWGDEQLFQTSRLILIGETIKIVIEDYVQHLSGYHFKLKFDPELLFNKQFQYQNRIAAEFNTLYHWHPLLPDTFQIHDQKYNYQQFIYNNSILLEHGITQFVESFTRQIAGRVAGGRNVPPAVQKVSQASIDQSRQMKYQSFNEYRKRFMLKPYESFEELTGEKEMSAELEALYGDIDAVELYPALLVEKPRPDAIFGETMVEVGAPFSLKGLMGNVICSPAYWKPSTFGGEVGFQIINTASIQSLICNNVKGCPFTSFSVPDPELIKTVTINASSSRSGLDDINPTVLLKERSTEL
# Assay: Inhibitory activity against Prostaglandin G/H synthase 2 in human whole blood assay as LPS induced PGE-2 generation.
# Format: tissue-based
row,Compound,IC50 [µM]
1,CCCCCCCCCCCCCCCc1cccc(OCC)c1CSc1nc2ccc(C)cc2[nH]1,> 10
2,CCCCCCCCCCCCCCCc1cccc(OC)c1CSc1nc2ccccc2[nH]1,> 10
3,CCCCCCCCCCCCCCCc1cccc(OC)c1CSc1nc2ccc([N+](=O)[O-])cc2[nH]1,2.27
4,CCCCCCCCCCCCCCCc1cccc(OC)c1CSc1nc2cc(OC(F)F)ccc2[nH]1,> 10
5,CCCCCCCCCCCCCCCc1cccc(OC)c1CSc1nc2ccccc2o1,2.77
6,CCCCCCCCCCCCCCCc1cccc(OC)c1CSc1nc2ccccc2s1,1.06
7,CCCCCCCCCCCCCCCc1cccc(OC)c1CSc1nc2cc(OC)ccc2[nH]1,> 10
8,CCCCCCCCCCCCCCCc1cccc(OCC)c1CSc1nc2ccccc2s1,> 10
9,CCCCCCCCCCCCCCCc1cccc(OC)c1CSc1nc2cc(C)ccc2[nH]1,2.63
10,CCCCCCCCCCCCCCCc1cccc(OCC)c1CSc1nc2ccc(OC(F)F)cc2[nH]1,> 10
11,CCCCCCCCCCCCCCCc1cccc(O)c1CSc1nc2cc(OC)ccc2[nH]1,1
12,CCCCCCCCCCCCCCCc1cccc(OCC)c1CSc1nc2ccc([N+](=O)[O-])cc2[nH]1,3.84
13,CCCCCCCCCCCCCCCc1cccc(OCC)c1CSc1nc2ccccc2[nH]1,1.47
14,CCCCCCCCCCCCCCCc1cccc(OCC)c1CSc1nc2ccc(OC)cc2[nH]1,6.25
15,CCCCCCCCCCCCCCCc1cccc(OCC)c1CSc1nc2ccccc2o1,> 10

# Biological target: T1, Prostaglandin G/H synthase 1
# Assay: Ratio for inhibition of COX-1 to that of COX-2
row,Compound,Ratio
1,CCCCCCCCCCCCCCCc1cccc(OCC)c1CSc1nc2cc([N+](=O)[O-])ccc2[nH]1,> 130
2,CCCCCCCCCCCCCCCc1cccc(OC)c1CSc1nc2cc([N+](=O)[O-])ccc2[nH]1,> 220
3,CCCCCCCCCCCCCCCc1cccc(OC)c1CSc1nc2ccccc2o1,> 220
4,CCCCCCCCCCCCCCCc1cccc(OC)c1CSc1nc2ccccc2s1,> 470
5,CCCCCCCCCCCCCCCc1cccc(OC)c1CSc1nc2cc(C)ccc2[nH]1,> 190
6,CCCCCCCCCCCCCCCc1cccc(OCC)c1CSc1nc2cc(OC)ccc2[nH]1,> 80
7,CCCCCCCCCCCCCCCc1cccc(O)c1CSc1nc2cc(OC)ccc2[nH]1,384
8,CCCCCCCCCCCCCCCc1cccc(OCC)c1CSc1nc2ccccc2[nH]1,> 340
